Compound activity deposited in PubChem by several laboratories.
Rows were chosen to be rich in hits. Some 4.7% of all compounds tested hit in one or more screens of this group.
RGS4 act: RGS4 potentiation or activation. HEK293 M3R/inducible RGS4, carbachol calcium flux Fluo4; hits give low values. B-score at 10 µM. hit rate 0.92% among 310,000. AID 463111;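 active means B-score of the integrated calcium signal more than 4 SD below the library mean, with starting fluorescence not abnormally high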;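 further: negative B-score means reduced calcium response which marks RGS4 activation or potentiation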
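Reagent: ECmax carbachol challenge; Test system: M3R-expressing HEK293 line, RGS4 induced by doxycycline; Schedule: overnight RGS4 induction, 30 min dye load 37 °C, 20 min compound RT; Detection: calcium dye Fluo4 fluorescence; Read-out: Agonist-evoked peak-minus-minimum fluorescence over baseline, integrated ratio, B score.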
Cl transport mod: KCC2 (human) Cl- transport modulation. Q9H2X9. KCC2 cells, thallium flux FluoZin-2 fluorescence. B-score of Tl+ flux slope (higher = more flux/activation; lower = inhibition) at 10 µM. hit rate 2.2% among 190,000. AID 1456;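 active means thallium flux slope and its plate-corrected score both differing from the plate sample mean at a set confidence after two filtering rounds, in either direction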;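 further: slope of fluorescence scaled to starting intensity during 10 to 20 s after thallium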
Target sequence (Q9H2X9 whole entry, looked up): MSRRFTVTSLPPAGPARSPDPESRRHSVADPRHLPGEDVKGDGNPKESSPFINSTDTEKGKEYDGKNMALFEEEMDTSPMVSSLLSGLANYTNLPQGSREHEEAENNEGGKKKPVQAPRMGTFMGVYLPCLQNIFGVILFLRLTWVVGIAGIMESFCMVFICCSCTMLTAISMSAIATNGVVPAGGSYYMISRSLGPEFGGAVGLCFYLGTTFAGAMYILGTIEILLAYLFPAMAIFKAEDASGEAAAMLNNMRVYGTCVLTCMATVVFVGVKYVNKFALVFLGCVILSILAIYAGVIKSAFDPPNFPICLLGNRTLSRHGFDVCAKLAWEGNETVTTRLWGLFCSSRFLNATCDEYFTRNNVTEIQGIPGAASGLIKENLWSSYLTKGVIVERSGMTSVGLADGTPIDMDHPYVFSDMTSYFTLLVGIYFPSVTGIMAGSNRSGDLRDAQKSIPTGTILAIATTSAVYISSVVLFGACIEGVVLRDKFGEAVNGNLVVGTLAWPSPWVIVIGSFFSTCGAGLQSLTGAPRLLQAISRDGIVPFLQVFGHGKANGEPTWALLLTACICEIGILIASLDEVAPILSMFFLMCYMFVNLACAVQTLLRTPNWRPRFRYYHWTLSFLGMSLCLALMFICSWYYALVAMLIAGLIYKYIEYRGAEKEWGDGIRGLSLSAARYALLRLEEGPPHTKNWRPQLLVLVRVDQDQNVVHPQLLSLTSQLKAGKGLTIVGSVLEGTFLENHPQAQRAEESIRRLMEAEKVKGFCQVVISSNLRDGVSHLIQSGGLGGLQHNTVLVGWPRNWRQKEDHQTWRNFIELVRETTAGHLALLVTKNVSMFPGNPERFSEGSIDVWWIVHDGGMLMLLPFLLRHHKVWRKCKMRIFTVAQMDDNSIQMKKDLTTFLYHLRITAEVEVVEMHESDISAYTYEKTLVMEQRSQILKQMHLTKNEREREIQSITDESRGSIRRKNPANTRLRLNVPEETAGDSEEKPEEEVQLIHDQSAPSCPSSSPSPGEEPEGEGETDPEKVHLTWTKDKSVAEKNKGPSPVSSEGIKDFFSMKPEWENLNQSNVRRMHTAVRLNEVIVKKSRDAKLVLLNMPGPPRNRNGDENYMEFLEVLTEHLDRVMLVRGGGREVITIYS
MrgX1 ag: agonists of human MrgX1 receptor | Q96LB2 | MrgX1-HEK293 cells, Fluo-4 calcium fluorescence, agonist mode; hits give high values | B-score at 10 µM | hit rate 0.44% among 310,000;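 active means calcium response B-score plate-corrected fluorescence ratio at least 3 library SD, with starting fluorescence B-score inside 5 SD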
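Material – MrgX1-expressing HEK293 cells · Input – 15,000 cells seeded per well · Dosing – compound as first of three additions · Times – overnight seeding, then 1 h dark dye loading · Measured by – kinetic Fluo-4 NW fluorescence of intracellular calcium · Read-out – B-scored fluorescence response ratio · Benchmarks – positive and negative control wells on each plate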
RGS4 inh: human RGS4 inhibition; P49798; HEK293 M3R/RGS4 inducible, Fluo-4 calcium flux; hits give high values; triggered by carbachol at its EC20; B-score at 10 µM; hit rate 0.45% among 310,000;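 active means B-score, a plate-corrected calcium signal, over three deviations above library mean, with baseline fluorescence within five deviations of library mean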;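 further: RGS4 expression induced by doxycycline in cells with stable M3 receptor; B-score is computed from the integrated fluorescence ratio over baseline after carbachol; higher B-score means a larger calcium signal and so more RGS4 inhibition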
MrgX1 PAM: allosterically activates human MrgX1 receptor signaling; hit rate 0.63% among 310,000; MrgX1-HEK293, Fluo-4 calcium flux, FDSS; hits give high values; B-score at 10 µM; Q96LB2; AID 588675;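 active means plate-corrected calcium response at least 3 library SD above typical, normal starting fluorescence, not activating the receptor alone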;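 further: compound read alongside a low EC10 to EC30 dose of BAM8-22 agonist; peak minus trough fluorescence over baseline measured at the second addition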
MrgX1 antagonist: antagonists of human MrgX1 receptor; Q96LB2; MRGX1-HEK293 calcium flux, Fluo-4, BAM8-22 antagonism; hits give low values; AID 588676; hit rate 1.3% among 310,000; B-score at 10 µM;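 active means calcium-response B-score plate-corrected more than 3 library SD below zero, starting fluorescence within 5 deviations, no agonist response on first addition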;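 further: peak minus trough fluorescence over baseline after final BAM8-22 challenge near maximal dose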
MrgX1 allo conf: reconfirmed allosteric activator of human MrgX1 receptor; shares compounds with MrgX1 PAM; MrgX1-HEK293, Fluo-4 calcium fluorescence, FDSS; activation (ratio percentage), % at 10 µM; hit rate 13% among 1,200; AID 602413;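 active means ratio at least 3 SD above the weak peptide control, stable starting fluorescence, no direct agonism earlier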;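 further: compound followed by low BAM8-22 agonist challenge near EC20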
HEK293 Ca flux: activity in parental HEK293 cells lacking MrgX1 | shares compounds with MrgX1 antagonist | Fluo-4 calcium fluorescence, FDSS | fluorescence ratio F(max-min)/F0 at 10 µM | hit rate 2% among 4,000;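 active means duplicate-averaged calcium fluorescence ratio at least three times the standard deviation of buffer wells, a nonspecific response in parental cells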
HEK293 Ca counter: activity in parental HEK293 cells without MrgX1; hit rate 0.4% among 4,000; fluorescence ratio F(max-min)/F0 at 10 µM; shares compounds with MrgX1 antagonist; AID 624114; parental HEK293 calcium flux, Fluo-4 fluorescence ratio; hits give high values;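 active means calcium fluorescence ratio, averaged over duplicates, at least 3 SD of the buffer-well ratio, meaning a nonspecific response in receptor-free cells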;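 further: untransfected parental HEK293 lacking MrgX1 used as counterscreen for MrgX1 allosteric activators; fluorescence change taken during the second addition on a kinetic imager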
HEK293 Ca cntr2: counter-screen for MrgX1 activators: effect in parental HEK293 cells; AID 624115; Fluo-4 calcium fluorescence (FDSS); hits give high values; fluorescence ratio F(max-min)/F0 at 10 µM; shares compounds with MrgX1 antagonist; hit rate 8.7% among 4,000;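 active means calcium fluorescence ratio at least three times the spread of buffer wells, meaning a non-specific response in parental cells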
Starred values were filed as active, the others as inactive; i = inactive; x = not tested or not shown.

SMILES	RGS4 act	Cl transport mod	MrgX1 ag	RGS4 inh	MrgX1 PAM	MrgX1 antagonist	MrgX1 allo conf	HEK293 Ca flux	HEK293 Ca counter	HEK293 Ca cntr2
Cc1n[nH]c(=S)n1/N=C/c1ccc(-c2ccc(Cl)cc2)o1	i	x	i	i	i	i	x	x	x	x
CS(=O)(=O)N1N=C(c2cccs2)CC1c1ccc(F)cc1 (centres undefined)	i	2.1	i	i	21*	i	i	i	i	i
Cc1ccc(C(=O)NC(=S)NNC(=O)c2cccc([N+](=O)[O-])c2)cc1	i	x	i	i	i	i	x	x	x	x
COc1cc(OC)c(OC)cc1NC(=O)CC1COc2ccccc2O1 (centres undefined)	i	-0.62	i	i	i	i	x	x	x	x
O=[N+]([O-])c1cccnc1Sc1ccc(F)cc1	i	x	i	i	i	i	x	x	x	x
CCOC(=O)c1c(-c2cccs2)csc1N	i	-0.3	i	i	8.4*	i	i	i	i	i
COc1cc(/C=N/NC(=O)c2cc(-c3c(C)nn(-c4ccccc4)c3C)n[nH]2)ccc1O	i	-1.4	i	i	i	i	x	x	x	x
CCOC(=O)c1c(NC(=O)C2CCCO2)sc(C(N)=O)c1C (centres undefined)	i	1.1	i	i	i	i	x	x	x	x
COc1ccc2c(C)cc(SCC(=O)N(C)C3CCS(=O)(=O)C3)nc2c1 (centres undefined)	i	-0.059	i	i	10*	i	i	i	i	i
COc1ccc(CCC(=O)NC2CCC(C)CC2)cc1 (centres undefined)	i	x	i	i	i	i	x	x	x	x
COc1cccc(C(=O)N2CCN(CCCc3ccccc3)CC2)c1OC	x	x	i	x	i	i	x	x	x	x
CCOc1cc(/C=C2/C(=N)N3C(=NC2=O)SN=C3S(=O)(=O)CC)ccc1OC(=O)c1ccco1	i	x	i	i	35*	i	24%*	i	i	i
CC(C)CNc1ncnc2c1cnn2Cc1ccccc1Cl	i	x	i	i	10*	i	i	i	i	i
CCCCn1c(N)c(N(CCOC)C(=O)CC(NC(=O)c2ccccc2)c2ccccc2)c(=O)[nH]c1=O (centres undefined)	i	x	i	i	i	i	x	x	x	x
CCn1c(SCC(=O)Nc2ccc3c(c2)OCO3)nnc1C(C)C	i	x	i	i	i	i	x	x	x	x
CCOCCCNC(=O)CCn1nc(-c2ccc(Cl)cc2)ccc1=O	i	x	i	i	i	i	x	x	x	x
CN(C)CCCN1c2ccccc2Sc2ccccc21	i	-0.8	i	i	i	i	x	x	x	x
CCOc1ccc(-c2[nH]ncc2Oc2ccccc2OCC)c(O)c1	i	x	i	i	6.7*	i	i	i	i	i
CC1Cc2ccccc2N1C(=O)Cn1nnc(-c2ccccc2NC(=O)C2CCC2)n1 (centres undefined)	i	-2.3	i	i	i	i	x	x	x	x
O=[N+]([O-])c1cc(Cl)ccc1Sc1cccc2cccnc12	i	-0.12	i	i	i	i	x	x	x	x
Cc1ccccc1N1C(=O)C2C3CCC(O3)C2C1=O (centres undefined)	i	x	i	i	19*	i	i	i	i	i
CC12CCC(C(=O)Nc3ccc(SC(F)F)cc3)(CC1=O)C2(C)C (centres undefined)	i	x	i	i	6.7*	i	i	i	i	i
Cc1cccc(C(=O)N2CCCC(CCC(=O)N3CCN(c4ccccn4)CC3)C2)c1C (centres undefined)	i	x	i	i	9.4*	i	i	i	i	i
CC(=O)OCc1c(C(F)(F)F)nn(C)c1Oc1cccc(C(F)(F)F)c1	i	0.35	i	i	i	i	x	x	x	x
O=C(Nc1ccc2ccccc2c1)c1ccc(Cl)cc1Cl	i	0.075	i	i	i	i	x	x	x	x
SMILES	RGS4 act	Cl transport mod	MrgX1 ag	RGS4 inh	MrgX1 PAM	MrgX1 antagonist	MrgX1 allo conf	HEK293 Ca flux	HEK293 Ca counter	HEK293 Ca cntr2
CC12CCC(=O)N1C(C(=O)Nc1nc3ccc(Cl)cc3s1)CS2 (centres undefined)	i	x	i	i	16*	i	i	i	i	i
O=C(Nc1nnc(SCCC2OCCO2)s1)C1CC(=O)N(c2ccc(F)cc2)C1 (centres undefined)	i	x	i	i	i	i	x	x	x	x
Cc1cccc(NC(=O)C23CCC(C)(C2Br)C3(C)C)c1 (centres undefined)	i	0.029	i	i	20*	i	i	i	i	i
Cc1ccc(C(=O)N2CCCC(CCC(=O)N3CCN(c4ccccn4)CC3)C2)cc1C (centres undefined)	i	x	i	i	7.8*	i	i	i	i	i
Cc1cc2c(N3CCCCC3C)ncnc2s1 (centres undefined)	i	-0.43	i	i	7.1*	i	i	i	i	i
CCN(CC)S(=O)(=O)c1ccc(Cl)nc1	i	-0.00049	i	i	9.3*	i	i	i	i	i
CC(C)C(=O)Nc1ccc(C(=O)NNC(=S)NC(=O)c2ccccc2[N+](=O)[O-])cc1	i	0.3	i	i	i	i	x	x	x	x
CCOc1ccc2nc(SCC(=O)NCc3ccccc3OC)[nH]c2c1	i	x	i	i	15*	i	i	i	i	i
Cc1sc(NC(=O)c2ccccc2F)c(CN2CCCCC2)c1C	i	0.48	i	i	9.4*	i	i	i	i	i
COc1cccc(/C=N/n2c(SC)nnc2-c2ccccc2)c1O	i	x	i	i	20*	i	154%*	i	i	i
CC(C)OCCCn1c(=S)[nH]c2ccc(N3CCOCC3)cc2c1=O	i	2.3	i	i	i	i	x	x	x	x
C/C(=N\NC(=O)c1ccc(Cl)c(S(=O)(=O)Nc2ccccc2Cl)c1)c1ccncc1	i	-0.42	i	i	21*	i	i	i	i	i
O=C(NC(=S)Nc1ccccc1)C1CCCCC1	i	x	i	i	i	i	x	x	x	x
